Columns and labels:
Klebsiella pneumoniae = test: Antibacterial activity against drug-resistant carbapenemase producing Klebsiella pneumoniae clinical isolate KP-14-2 after 16 to 20 hrs by broth microdilution method; assay type: functional
Method in brief: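 CLSI broth microdilution in Mueller-Hinton broth. A 4-6 h culture was diluted to about 10⁶ CFU/mL and mixed 1:1 with compound dilutions prepared at 256 to 0.5 µg/mL from aqueous stocks. Plates were incubated at 37 °C for 16-20 h and read visually for MIC. Each concentration was run in duplicate, and the experiment was repeated at least twice. Vancomycin and meropenem were comparators.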

Salmonella enterica = test: Antibacterial activity against Salmonella enterica ATCC 13076 after 16 to 20 hrs by broth microdilution method; assay type: functional
Method in brief: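 Broth microdilution per CLSI. Bacteria grown 4-6 h (about 10⁸ CFU/mL), then diluted to about 10⁶ CFU/mL. Medium: Mueller-Hinton broth, except Luria-Bertani broth for E. coli. Compounds in sterile water, twofold series 256-0.5 µg/mL, mixed 1:1 with inoculum, 37 °C for 16-20 h. MIC is the lowest concentration without visible growth. Duplicate wells; experiment repeated at least twice.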

Work on CCCCCCCC[N+](C)(C)CC(=O)Nc1ccc(C(=O)/C=C/c2ccccc2F)cc1.[Cl-] yielded an MIC (Klebsiella pneumoniae) of 16 µg/mL and an MIC (Salmonella enterica) of 4 µg/mL.

From ChEMBL document CHEMBL4138242, “Synthesis and antibacterial evaluation of novel cationic chalcone derivatives possessing broad spectrum antibacterial activity” (Eur J Med Chem, 2018)
